Measured values reported in ChEMBL document CHEMBL1153527, “Discovery of a novel series of quinolone and naphthyridine derivatives as potential topoisomerase I inhibitors by scaffold modification” (J Med Chem, 2009).

Assays:
KB = test: Cytotoxicity against human KB cells after 48 hrs by MTT assay; type: functional, cell-based
Bel-7402 = test: Cytotoxicity against human Bel7402 cells after 48 hrs by MTT assay; type: functional, cell-based; settings: Bel-7402, 48 h
A2780 = test: Cytotoxicity against human A2780 cells after 48 hrs by MTT assay; type: functional, cell-based; settings: A2780, 48 h
HeLa = test: Cytotoxicity against p53-deficient human HeLa cells after 48 hrs by SRB assay; type: functional, cell-based
In short: (§1)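 Cell lines came from CCRC, Taiwan. Cells were seeded at about 5 × 10^3 per well and left overnight. They were then given serum-free medium containing 0-10 μM compound (0.08-10 μM serial dilutions) for 48 h at 37 °C. Cells were fixed with TCA (10% final), stained with SRB (0.4% final), and the dye was dissolved in 10 mM Tris with A515 read. IC50 was taken from a fitted log concentration-response curve.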

AGS = test: Cytotoxicity against human AGS cells expressing wild type p53 after 48 hrs by SRB assay; type: functional, cell-based; in short: as §1
A549 = test: Cytotoxicity against human A549 cells expressing wild type p53 after 48 hrs by SRB assay; type: functional, cell-based; settings: A549, 48 h; in short: as §1
PC-3 = test: Cytotoxicity against p53-deficient human PC3 cells after 48 hrs by SRB assay; type: functional, cell-based; settings: PC-3, 48 h; in short: as §1
K562 = test: Cytotoxicity against p53-deficient human K562 cells after 48 hrs by SRB assay; type: functional, cell-based; settings: K562, 48 h
[1] = Cytotoxicity against p53-deficient human Hep3B cells after 48 hrs by SRB assay; type: functional, cell-based, Hep 3B2; in short: as §1
[2] = Cytotoxicity against estrogen receptor-negative human […] cells expressing p53 mutant after 48 hrs by SRB assay; type: functional, cell-based; in short: as §1
THP-1 = test: Cytotoxicity against human THP1 cells expressing p53 mutant after 48 hrs by SRB assay; type: functional, cell-based; settings: THP-1, 48 h
U-937 = test: Cytotoxicity against human U937 cells expressing p53 mutant after 48 hrs by SRB assay; type: functional, cell-based; settings: U-937, 48 h
MCF7 = test: Cytotoxicity against estrogen receptor-positive human MCF7 cells expressing wild type p53 after 48 hrs by SRB assay; type: functional, cell-based; settings: MCF7, 48 h; in short: as §1
HepG2 = test: Cytotoxicity against human HepG2 cells expressing wild type p53 after 48 hrs by SRB assay; type: functional, cell-based; settings: HepG2, 48 h; in short: as §1
HT-29 = test: Cytotoxicity against human HT-29 cells expressing p53 mutant after 48 hrs by SRB assay; type: functional, cell-based; settings: HT-29, 48 h; in short: as §1

Question: Which IC50 (KB) does the source give for `CCn1cc(-c2nc3ccccc3s2)c(=O)c2cc(F)c(N3CCNC(C)C3)c(F)c21` (stereo unspecified) here?
Answer: 24.3 µM

Question: And the IC50 (Bel-7402)?
Answer: 15 µM

Question: And the IC50 (A2780)?
Answer: 9.8 µM

Question: For `C[C@H]1COc2c(N3CCN(C)CC3)c(F)cc3c(=O)c(-c4nc5ccccc5s4)cn1c23`, which IC50 (KB) is on record?
Answer: 60.2 µM

Question: What about the IC50 (Bel-7402) of the same compound?
Answer: 92.2 µM

Question: And the IC50 (A2780)?
Answer: 26.6 µM

Question: With `CCn1cc(-c2nc3ccccc3[nH]2)c(=O)c2cc(F)c(N3CCNCC3)nc21` as the compound, how does the GI50 (HeLa) read?
Answer: 6.4 µM

Question: What about the IC50 (HeLa) of the same compound?
Answer: 10 µM

Question: What about the GI50 (AGS) of the same compound?
Answer: 2.1 µM

Question: What about the IC50 (AGS) of the same compound?
Answer: 6.6 µM

Question: And the GI50 (A549)?
Answer: 4.9 µM

Question: What about the IC50 (A549) of the same compound?
Answer: 7.8 µM

Question: What about the GI50 (PC-3) of the same compound?
Answer: > 10 µM

Question: And the IC50 (PC-3)?
Answer: > 10 µM

Question: What about the IC50 (K562) of the same compound?
Answer: 9.1 µM

Question: And the GI50 [1]?
Answer: 3.7 µM

Question: And the IC50 [1]?
Answer: 7.8 µM

Question: What about the IC50 (KB) of the same compound?
Answer: 2 µM

Question: And the IC50 (Bel-7402)?
Answer: 4.1 µM

Question: And the IC50 (A2780)?
Answer: 4.8 µM

Question: What about the GI50 [2] of the same compound?
Answer: 3.3 µM

Question: And the IC50 [2]?
Answer: 10 µM

Question: What about the IC50 (THP-1) of the same compound?
Answer: > 10 µM

Question: What about the IC50 (U-937) of the same compound?
Answer: > 10 µM

Question: What about the GI50 (MCF7) of the same compound?
Answer: 8.3 µM

Question: And the IC50 (MCF7)?
Answer: 9.5 µM

Question: And the GI50 (HepG2)?
Answer: 6.8 µM

Question: What about the IC50 (HepG2) of the same compound?
Answer: 9.1 µM

Question: What about the GI50 (HT-29) of the same compound?
Answer: > 10 µM

Question: What about the IC50 (HT-29) of the same compound?
Answer: > 10 µM

Question: Which results are given for `CCn1cc(-c2nc3ccc([N+](=O)[O-])cc3[nH]2)c(=O)c2cc(F)c(N3CCNCC3)nc21`?
Answer: IC50 (KB): 22.4 µM; IC50 (Bel-7402): 10.8 µM; IC50 (A2780): 12.4 µM

Question: With `CCn1cc(-c2nc3ccccc3[nH]2)c(=O)c2cc(F)c(N3CCNC(C)C3)c(F)c21` (stereo unspecified) as the compound, how does the IC50 (KB) read?
Answer: 19.1 µM

Question: What about the IC50 (Bel-7402) of the same compound?
Answer: 30.2 µM

Question: What about the IC50 (A2780) of the same compound?
Answer: 11.6 µM

Question: With `CCn1cc(-c2nc3ccccc3s2)c(=O)c2cc(F)c(N3CCN(C)CC3)cc21` as the compound, how does the IC50 (KB) read?
Answer: 19 µM

Question: And the IC50 (Bel-7402)?
Answer: 24 µM

Question: What about the IC50 (A2780) of the same compound?
Answer: 114 µM

Question: What does the source list for `CCn1cc(-c2nc3ccc([N+](=O)[O-])cc3o2)c(=O)c2cc(F)c(N3CCN(C)CC3)cc21`?
Answer: IC50 (KB): 40.3 µM; IC50 (Bel-7402): 50.2 µM; IC50 (A2780): 39.6 µM

Question: For `CCn1cc(-c2nc3ccc([N+](=O)[O-])cc3[nH]2)c(=O)c2cc(F)c(N3CCNC(C)C3)c(F)c21` (stereo unspecified), which GI50 (HeLa) is on record?
Answer: 1.4 µM

Question: And the IC50 (HeLa)?
Answer: 2.4 µM

Question: What about the GI50 (AGS) of the same compound?
Answer: 2.6 µM

Question: What about the IC50 (AGS) of the same compound?
Answer: 8.2 µM

Question: And the GI50 (A549)?
Answer: 0.6 µM

Question: And the IC50 (A549)?
Answer: 2.4 µM

Question: What about the GI50 (PC-3) of the same compound?
Answer: 7.9 µM

Question: And the IC50 (PC-3)?
Answer: 9.6 µM

Question: And the IC50 (K562)?
Answer: 4.7 µM

Question: What about the GI50 [1] of the same compound?
Answer: 1.6 µM

Question: What about the IC50 [1] of the same compound?
Answer: 5.5 µM

Question: And the IC50 (KB)?
Answer: 2.3 µM

Question: What about the IC50 (Bel-7402) of the same compound?
Answer: 1.1 µM

Question: What about the IC50 (A2780) of the same compound?
Answer: 2.3 µM

Question: What about the GI50 [2] of the same compound?
Answer: 1.8 µM

Question: What about the IC50 [2] of the same compound?
Answer: 5.5 µM

Question: And the IC50 (THP-1)?
Answer: 7.8 µM

Question: And the IC50 (U-937)?
Answer: > 10 µM

Question: What about the GI50 (MCF7) of the same compound?
Answer: 2.6 µM

Question: What about the IC50 (MCF7) of the same compound?
Answer: 4.9 µM

Question: What about the GI50 (HepG2) of the same compound?
Answer: 1.5 µM

Question: What about the IC50 (HepG2) of the same compound?
Answer: 4.2 µM

Question: And the GI50 (HT-29)?
Answer: 4.2 µM

Question: What about the IC50 (HT-29) of the same compound?
Answer: 7.5 µM

Question: Which IC50 (KB) does the source give for `CC[C@@]1(O)C(=O)OCc2c1cc1n(c2=O)Cc2cc3cc(O)ccc3nc2-1` [HYDROXYCAMPTOTHECIN] here?
Answer: 0.6 µM

Question: What about the IC50 (Bel-7402) of the same compound?
Answer: 0.2 µM

Question: And the IC50 (A2780)?
Answer: 0.7 µM

Question: For `CCn1cc(-c2nc3ccc(N)cc3[nH]2)c(=O)c2cc(F)c(N3CCNCC3)cc21`, which GI50 (HeLa) is on record?
Answer: > 10 µM

Question: What about the IC50 (HeLa) of the same compound?
Answer: > 10 µM

Question: What about the GI50 (AGS) of the same compound?
Answer: 7.8 µM

Question: What about the IC50 (AGS) of the same compound?
Answer: 10 µM

Question: And the GI50 (A549)?
Answer: > 10 µM

Question: What about the IC50 (A549) of the same compound?
Answer: > 10 µM

Question: What about the GI50 (PC-3) of the same compound?
Answer: > 10 µM

Question: And the IC50 (PC-3)?
Answer: > 10 µM

Question: What about the IC50 (K562) of the same compound?
Answer: > 10 µM

Question: What about the GI50 [1] of the same compound?
Answer: > 10 µM

Question: And the IC50 [1]?
Answer: > 10 µM

Question: And the IC50 (KB)?
Answer: 35.4 µM

Question: And the IC50 (Bel-7402)?
Answer: 92.1 µM

Question: And the IC50 (A2780)?
Answer: 51.5 µM

Question: What about the GI50 [2] of the same compound?
Answer: > 10 µM

Question: And the IC50 [2]?
Answer: > 10 µM

Question: And the IC50 (THP-1)?
Answer: 10 µM

Question: And the IC50 (U-937)?
Answer: > 10 µM

Question: What about the GI50 (MCF7) of the same compound?
Answer: > 10 µM

Question: What about the IC50 (MCF7) of the same compound?
Answer: > 10 µM

Question: What about the GI50 (HepG2) of the same compound?
Answer: > 10 µM

Question: And the IC50 (HepG2)?
Answer: > 10 µM

Question: What about the GI50 (HT-29) of the same compound?
Answer: > 10 µM

Question: What about the IC50 (HT-29) of the same compound?
Answer: > 10 µM

Question: What does the source list for `CCn1cc(-c2nc3ccc(Cl)cc3[nH]2)c(=O)c2cc(F)c(N3CCNCC3)nc21`?
Answer: IC50 (KB): 10.3 µM; IC50 (Bel-7402): 21.5 µM; IC50 (A2780): 6.3 µM

Question: With `CCn1cc(-c2nc3ccc([N+](=O)[O-])cc3s2)c(=O)c2cc(F)c(N3CCN(C)CC3)cc21` as the compound, how does the GI50 (HeLa) read?
Answer: > 10 µM

Question: What about the IC50 (HeLa) of the same compound?
Answer: > 10 µM

Question: What about the GI50 (AGS) of the same compound?
Answer: 2.6 µM

Question: What about the IC50 (AGS) of the same compound?
Answer: 4.5 µM

Question: What about the GI50 (A549) of the same compound?
Answer: 4.7 µM

Question: What about the IC50 (A549) of the same compound?
Answer: 10 µM

Question: What about the GI50 (PC-3) of the same compound?
Answer: 5.5 µM

Question: What about the IC50 (PC-3) of the same compound?
Answer: 7.5 µM

Question: And the IC50 (K562)?
Answer: > 10 µM

Question: And the GI50 [1]?
Answer: > 10 µM

Question: And the IC50 [1]?
Answer: > 10 µM

Question: And the IC50 (KB)?
Answer: 5.8 µM

Question: What about the IC50 (Bel-7402) of the same compound?
Answer: 7.7 µM

Question: And the IC50 (A2780)?
Answer: 4.3 µM

Question: And the GI50 [2]?
Answer: > 10 µM

Question: And the IC50 [2]?
Answer: > 10 µM

Question: What about the IC50 (THP-1) of the same compound?
Answer: > 10 µM

Question: And the IC50 (U-937)?
Answer: > 10 µM

Question: What about the GI50 (MCF7) of the same compound?
Answer: > 10 µM

Question: And the IC50 (MCF7)?
Answer: > 10 µM

Question: And the GI50 (HepG2)?
Answer: > 10 µM

Question: What about the IC50 (HepG2) of the same compound?
Answer: > 10 µM

Question: What about the GI50 (HT-29) of the same compound?
Answer: > 10 µM

Question: And the IC50 (HT-29)?
Answer: > 10 µM

Question: For `CCn1cc(-c2nc3ccc([N+](=O)[O-])cc3[nH]2)c(=O)c2cc(F)c(N3CCN(C)CC3)cc21`, which IC50 (KB) is on record?
Answer: 2.5 µM

Question: What about the IC50 (Bel-7402) of the same compound?
Answer: 4.4 µM

Question: And the IC50 (A2780)?
Answer: 4.7 µM

Question: For `CCn1cc(-c2nc3ccc([N+](=O)[O-])cc3s2)c(=O)c2cc(F)c(N3CCNCC3)nc21`, which IC50 (KB) is on record?
Answer: 179 µM

Question: What about the IC50 (Bel-7402) of the same compound?
Answer: 24.6 µM

Question: And the IC50 (A2780)?
Answer: 200 µM
